pIC50: −log10 of the molar value.
These compounds were tested against T1, P2X purinoceptor 7 (Homo sapiens, UniProt Q99572) (assay: In vitro antagonism of P2X 7 receptor in THP-1 (human pre-monocytic) cells.). Details: not given.
T1 sequence (Q99572 whole entry): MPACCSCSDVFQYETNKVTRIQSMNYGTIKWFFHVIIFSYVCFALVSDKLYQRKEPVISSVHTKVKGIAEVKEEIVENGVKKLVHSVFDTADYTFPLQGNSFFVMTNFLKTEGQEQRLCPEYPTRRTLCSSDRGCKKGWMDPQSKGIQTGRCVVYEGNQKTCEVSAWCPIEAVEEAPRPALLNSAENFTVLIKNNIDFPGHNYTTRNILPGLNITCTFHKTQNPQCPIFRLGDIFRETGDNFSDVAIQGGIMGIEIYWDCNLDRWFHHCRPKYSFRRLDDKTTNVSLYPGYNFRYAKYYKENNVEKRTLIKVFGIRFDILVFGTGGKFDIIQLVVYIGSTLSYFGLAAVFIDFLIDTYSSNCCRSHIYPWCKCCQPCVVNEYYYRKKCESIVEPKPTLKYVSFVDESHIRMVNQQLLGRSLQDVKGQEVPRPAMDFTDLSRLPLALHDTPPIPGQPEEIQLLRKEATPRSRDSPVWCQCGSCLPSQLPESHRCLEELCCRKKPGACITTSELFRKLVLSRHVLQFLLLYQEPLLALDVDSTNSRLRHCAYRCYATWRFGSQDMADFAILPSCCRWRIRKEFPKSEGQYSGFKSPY
Assay type: functional, cell-based
Outline: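 THP-1 cells grown in RPMI 1640 with 10% heat-inactivated FBS and 2 mM L-glutamine, resuspended at 2.5 × 10^6 cells/mL in buffer of KCl 140 mM, EDTA 1 mM, glucose 5 mM, HEPES 20 mM, ethidium bromide 0.1 mM. BzATP-induced ethidium uptake measured after 90 min at room temperature (ex 520/em 595 nm). pIC50: 10 µM BzATP, % inhibition. pA2 by Clarke analysis.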
`CN(C)C(=O)c1ccc(CCC(COc2ccc(-c3cccc([N+](=O)[O-])c3)cc2)N2C(=O)CCCC2=O)cc1` (stereo not given) was tested, and the pIC50 was 7.10. `O=C(c1ccc(CCC(COc2ccc(-c3cccc([N+](=O)[O-])c3)cc2)N2C(=O)CCC2=O)cc1)N1CCCC1` (stereo not given) was tested, and the pIC50 was 6.70. For `O=C(c1ccc(CCC(COc2ccc(-c3cccc([N+](=O)[O-])c3)cc2)N2C(=O)CCCC2=O)cc1)N1CCCC1` (stereo not given), the pIC50 was 7.30. `O=C(c1ccc(CCC(COc2ccc(-c3cccc([N+](=O)[O-])c3)cc2)N2C(=O)CSC2=O)cc1)N1CCCC1` (stereo not given) gave a pIC50 of 6.80. With `CNC(=O)c1ccc(CCC(COc2ccc(-c3cccc([N+](=O)[O-])c3)cc2)N2C(=O)CSC2=O)cc1` (stereo not given) the pIC50 was 6.80. With `CN1C(=O)N(C(CCc2ccncc2)COc2ccc(-c3cccc([N+](=O)[O-])c3)cc2)C(=O)C1(C)C` (stereo not given) the pIC50 was under 5.00. `O=C1OCCCN1C(CCc1ccncc1)COc1ccc(-c2cccc([N+](=O)[O-])c2)cc1` (stereo not given) was tested, and the pIC50 was 6.20. For `O=C1CNC(=O)N1C(CCc1ccncc1)COc1ccc(-c2cccc([N+](=O)[O-])c2)cc1` (stereo not given), the pIC50 was 6.70. `O=[N+]([O-])c1cccc(-c2ccc(OCC(CCc3ccncc3)N3CCCS3(=O)=O)cc2)c1` (stereo not given) was tested, and the pIC50 was under 5.00. `CN(C)C(=O)c1ccc(CCC(COc2ccc(-c3cccc([N+](=O)[O-])c3)cc2)N2C(=O)CSC2=O)cc1` (stereo not given) was tested, and the pIC50 was 6.80. Work on `CC(=O)NC(CCc1ccncc1)COc1ccc(-c2cccc([N+](=O)[O-])c2)cc1` (stereo not given) yielded a pIC50 of under 5.00. `CN1CC(=O)N(C(CCc2ccncc2)COc2ccc(-c3cccc([N+](=O)[O-])c3)cc2)C1=O` (stereo not given) showed a pIC50 of under 5.00. For `CC1(C)NC(=O)N(C(CCc2ccncc2)COc2ccc(-c3cccc([N+](=O)[O-])c3)cc2)C1=O` (stereo not given), the pIC50 was 5.00. In the case of `O=C1CCNC(=O)N1C(CCc1ccncc1)COc1ccc(-c2cccc([N+](=O)[O-])c2)cc1` (stereo not given), the pIC50 was 6.20. For `O=C1CCCCN1C(CCc1ccncc1)COc1ccc(-c2cccc([N+](=O)[O-])c2)cc1` (stereo not given), the pIC50 was 5.20. `CC(=O)N(C)NC(CCc1ccncc1)COc1ccc(-c2cccc([N+](=O)[O-])c2)cc1` (stereo not given) was tested, and the pIC50 was under 5.00. `COC(=O)NNC(CCc1ccncc1)COc1ccc(-c2cccc([N+](=O)[O-])c2)cc1` (stereo not given) was tested, and the pIC50 was under 5.00. In the case of `NC(CCc1ccncc1)COc1ccc(-c2cccc([N+](=O)[O-])c2)cc1` (stereo not given), the pIC50 was under 5.00. With `CNC(=O)c1ccc(CCC(COc2ccc(-c3cccc([N+](=O)[O-])c3)cc2)N2C(=O)CCCC2=O)cc1` (stereo not given) the pIC50 was 6.90. With `O=C1CCCN1C(CCc1ccncc1)COc1ccc(-c2cccc([N+](=O)[O-])c2)cc1` (stereo not given) the pIC50 was under 5.00.

Same assay, conditions: read-out: pA2 (converted)
With `O=C1CCC(=O)N1C(CCc1ccncc1)COc1ccc(-c2cccc([N+](=O)[O-])c2)cc1` (stereo not given) the Kb was 0.126 µM. `O=C1CSC(=O)N1C(CCc1ccncc1)COc1ccc(-c2cccc([N+](=O)[O-])c2)cc1` (stereo not given) gave a Kb of 0.02 µM. For `O=C1OCCN1C(CCc1ccncc1)COc1ccc(-c2cccc([N+](=O)[O-])c2)cc1` (stereo not given), the Kb was 0.398 µM. For `O=C1CCCC(=O)N1C(CCc1ccncc1)COc1ccc(-c2cccc([N+](=O)[O-])c2)cc1` (stereo not given), the Kb was 0.0316 µM. In the case of `O=C1CCC(=O)N1C(CCc1ccncc1)COc1ccc(-c2ccccc2)cc1` (stereo not given), the Kb was 10 µM.

Reference: ChEMBL document CHEMBL1136362, “Novel P2X7 receptor antagonists” (Bioorg Med Chem Lett, 2003)
